Measurements taken from ChEMBL document CHEMBL4393684, “Benzoic acid-derived nitrones: A new class of potential acetylcholinesterase inhibitors and neuroprotective agents” (Eur J Med Chem, 2019).
The source made the active and inactive calls. No cut-off for these calls is given here.

Columns and labels:
[1] = biological target: Cholinesterase (Equus caballus) (UniProt P81908); test: Inhibition of equine serum BChE using butyrylthiocholine iodide as substrate at 50 uM incubated for 5 mins followed by substrate addition measured for 5 mins by Ellman's method
Chain of Cholinesterase (Equus caballus) (P81908 whole entry): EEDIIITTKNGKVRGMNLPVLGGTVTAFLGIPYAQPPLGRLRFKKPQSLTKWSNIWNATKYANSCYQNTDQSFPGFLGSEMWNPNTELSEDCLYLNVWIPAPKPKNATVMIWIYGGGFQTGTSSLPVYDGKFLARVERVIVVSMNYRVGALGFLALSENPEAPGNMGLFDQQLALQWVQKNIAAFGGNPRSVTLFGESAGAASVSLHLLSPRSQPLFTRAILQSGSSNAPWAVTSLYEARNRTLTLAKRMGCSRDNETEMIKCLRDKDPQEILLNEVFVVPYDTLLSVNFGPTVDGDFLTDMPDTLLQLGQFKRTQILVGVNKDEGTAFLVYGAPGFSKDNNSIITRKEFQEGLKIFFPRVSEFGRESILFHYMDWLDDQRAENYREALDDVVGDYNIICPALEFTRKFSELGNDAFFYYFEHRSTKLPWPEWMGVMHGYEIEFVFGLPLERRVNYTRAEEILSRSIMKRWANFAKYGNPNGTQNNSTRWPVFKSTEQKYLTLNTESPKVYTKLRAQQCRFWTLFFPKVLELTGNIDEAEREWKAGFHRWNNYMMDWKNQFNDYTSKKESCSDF
Outline: (§1)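 Ellman's colorimetric method. AChE came from Electrophorus electricus and BChE from equine serum. Compounds were tested up to 50 μM, the highest concentration.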

[2] = tested on: SH-SY5Y; test: Cytotoxicity against human SH-SY5Y cells assessed as reduction in cell viability at 1 to 50 uM incubated for 24 hrs by MTT assay; type: cell-based
Outline: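 Differentiated human SH-SY5Y neuroblastoma cells were exposed in culture medium to 1, 10 and 50 μM for 24 h. Viability was read as metabolic activity by MTT reduction. Untreated cells served as control, and results are mean % of untreated controls ± SEM (n = 4).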

[3] = tested on: HepG2; test: Cytotoxicity against human HepG2 cells assessed as reduction in cell viability at 1 to 50 uM incubated for 24 hrs by resazurin dye based fluorescence assay; conditions: hepg2, 24 h
Outline: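 HepG2 hepatocellular carcinoma cells were exposed in culture medium to 1, 10 and 50 μM. Viability was measured as metabolic activity by resazurin reduction. Results are mean % of untreated control cells ± SEM (n = 4).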

[4] = biological target: Acetylcholinesterase (Electrophorus electricus) (UniProt O42275); test: Inhibition of electric eel AChE using acetylthiocholine iodide as substrate at 50 uM incubated for 5 mins followed by substrate addition measured for 5 mins by Ellman's method; outline: as §1
Chain of Acetylcholinesterase (Electrophorus electricus) (O42275 24-633 limits assumed): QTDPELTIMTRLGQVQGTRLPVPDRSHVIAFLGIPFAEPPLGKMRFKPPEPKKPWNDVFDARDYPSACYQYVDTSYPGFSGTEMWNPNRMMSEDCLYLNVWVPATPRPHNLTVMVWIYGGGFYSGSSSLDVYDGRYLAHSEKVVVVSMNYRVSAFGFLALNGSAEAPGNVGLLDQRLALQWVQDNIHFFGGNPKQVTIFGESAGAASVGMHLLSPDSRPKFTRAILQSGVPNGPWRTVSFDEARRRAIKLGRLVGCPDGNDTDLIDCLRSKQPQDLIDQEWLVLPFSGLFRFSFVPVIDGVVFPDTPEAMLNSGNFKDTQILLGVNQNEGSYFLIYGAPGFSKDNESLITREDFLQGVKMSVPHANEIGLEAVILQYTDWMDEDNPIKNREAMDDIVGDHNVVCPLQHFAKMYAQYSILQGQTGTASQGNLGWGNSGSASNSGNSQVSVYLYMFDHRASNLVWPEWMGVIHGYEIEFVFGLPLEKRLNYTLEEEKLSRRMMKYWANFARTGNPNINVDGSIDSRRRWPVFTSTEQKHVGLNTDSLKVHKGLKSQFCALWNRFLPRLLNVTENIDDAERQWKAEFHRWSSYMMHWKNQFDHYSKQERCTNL

[5] = biological target: Acetylcholinesterase (Electrophorus electricus) (UniProt O42275); test: Mixed inhibition of electric eel AChE assessed as decrease in Vmax of substrate at 7.5 to 30 uM using acetylthiocholine iodide as substrate incubated for 5 mins followed by substrate addition measured for 5 mins by double reciprocal Lineweaver-Burk plot analysis
[6] = biological target: Acetylcholinesterase (Electrophorus electricus) (UniProt O42275); test: Mixed inhibition of electric eel AChE assessed as decrease in Km of substrate at 7.5 to 30 uM using acetylthiocholine iodide as substrate incubated for 5 mins followed by substrate addition measured for 5 mins by double reciprocal Lineweaver-Burk plot analysis
[7] = tested on: SH-SY5Y; test: Neuroprotective activity against DOX-induced oxidative stress in human SH-SY5Y cells assessed as metabolic stability at 10 to 100 uM incubated for 24 hrs by resazurin dye based fluorescence assay relative to control; type: functional
Outline: (§2)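 Differentiated SH-SY5Y cells were given test compounds at 10, 50 and 100 μM. Two protocols were used: 24 h compound pre-incubation then stressor, or stressor first then 24 h compound. Stressors were H2O2 1 mM, t-BHP 200 μM, ROT/AA 1 μM or DOX 1 μM, each for 4 h. Resazurin reduction was read as % of untreated control, four independent experiments, one-way ANOVA.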

[8] = tested on: SH-SY5Y; test: Neuroprotective activity against ROT/AA-induced oxidative stress in human SH-SY5Y cells assessed as metabolic stability at 10 to 100 uM incubated for 24 hrs by resazurin dye based fluorescence assay relative to control; type: functional; outline: as §2
[9] = tested on: SH-SY5Y; test: Neuroprotective activity against t-BHP-induced oxidative stress in human SH-SY5Y cells assessed as metabolic stability at 10 to 100 uM incubated for 24 hrs by resazurin dye based fluorescence assay relative to control; type: functional; outline: as §2
[10] = tested on: SH-SY5Y; test: Neuroprotective activity against H2O2-induced oxidative stress in human SH-SY5Y cells assessed as metabolic stability at 10 to 100 uM incubated for 24 hrs by resazurin dye based fluorescence assay relative to control; type: functional; outline: as §2
[11] = biological target: Acetylcholinesterase (Electrophorus electricus) (UniProt O42275); test: Noncompetitive inhibition of electric eel AChE assessed as effect on Km of substrate at 5 to 20 uM using acetylthiocholine iodide as substrate incubated for 5 mins followed by substrate addition measured for 5 mins by double reciprocal Lineweaver-Burk plot analysis
[12] = biological target: Acetylcholinesterase (Electrophorus electricus) (UniProt O42275); test: Noncompetitive inhibition of electric eel AChE assessed as decrease in Vmax for substrate at 5 to 20 uM using acetylthiocholine iodide as substrate incubated for 5 mins followed by substrate addition measured for 5 mins by double reciprocal Lineweaver-Burk plot analysis
[13] = biological target: Acetylcholinesterase (Electrophorus electricus, UniProt O42275); test: Inhibition of electric eel AChE assessed as inhibition constant using acetylthiocholine iodide as substrate pretreated for 5 mins followed by substrate addition measured for 5 mins by Dixon plot analysis
Chain of Acetylcholinesterase (O42275 whole entry): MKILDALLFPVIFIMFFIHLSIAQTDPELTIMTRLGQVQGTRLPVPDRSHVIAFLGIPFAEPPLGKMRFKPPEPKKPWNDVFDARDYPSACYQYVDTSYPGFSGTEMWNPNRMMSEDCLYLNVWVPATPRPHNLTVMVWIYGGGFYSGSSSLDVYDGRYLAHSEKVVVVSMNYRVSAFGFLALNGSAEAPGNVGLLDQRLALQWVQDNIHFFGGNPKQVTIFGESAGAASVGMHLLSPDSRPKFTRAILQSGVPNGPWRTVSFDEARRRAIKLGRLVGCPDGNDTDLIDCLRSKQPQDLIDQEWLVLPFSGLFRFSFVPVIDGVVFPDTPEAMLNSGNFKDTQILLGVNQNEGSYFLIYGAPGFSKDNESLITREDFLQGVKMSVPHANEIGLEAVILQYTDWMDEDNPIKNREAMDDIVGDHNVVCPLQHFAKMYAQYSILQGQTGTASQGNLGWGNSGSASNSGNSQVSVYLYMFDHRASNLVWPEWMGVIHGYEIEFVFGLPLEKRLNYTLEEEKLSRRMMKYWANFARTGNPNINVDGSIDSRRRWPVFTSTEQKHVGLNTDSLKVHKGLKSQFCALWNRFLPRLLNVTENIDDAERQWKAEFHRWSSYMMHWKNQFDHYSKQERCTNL

[14] = tested on: SH-SY5Y; test: Neuroprotective activity against t-BHP-induced oxidative stress in human SH-SY5Y cells assessed as metabolic stability incubated for 24 hrs by resazurin dye based fluorescence assay relative to control; type: functional, cell-based; outline: as §2

Row | SMILES | inhibition [1] | Activity [2] | Activity [3] | inhibition [4] | further results
1 | COc1ccc(C(=O)NCCCCCCCCC/C=[N+](\[O-])C(C)(C)C)cc1OC | inactive | Non-Toxic | Non-Toxic | – | –
2 | O=C(NCCCCC/C=[N+](\[O-])Cc1ccccc1)c1ccccc1 | inactive | Non-Toxic | Non-Toxic | inactive | –
3 | O=C(NCCCCC/C=[N+](\[O-])C1CCCCC1)c1ccccc1 | inactive | Non-Toxic | Non-Toxic | inactive | –
4 | COc1ccc(C(=O)NCCCCCCC/C=[N+](\[O-])C(C)(C)C)cc1OC | inactive | Non-Toxic | Non-Toxic | – | –
5 | COc1cc(C(=O)NCCCCC/C=[N+](\[O-])C2CCCCC2)cc(OC)c1OC | inactive | Non-Toxic | Non-Toxic | inactive | –
6 | COc1ccc(C(=O)NCCCCC/C=[N+](\[O-])Cc2ccccc2)cc1OC | inactive | Non-Toxic | Non-Toxic | inactive | –
7 | COc1cc(C(=O)NCCCCCCC/C=[N+](\[O-])C(C)(C)C)cc(OC)c1OC | inactive | Non-Toxic | Non-Toxic | – | –
8 | CC(C)(C)/[N+]([O-])=C/CCCCCNC(=O)c1ccccc1 | inactive | Non-Toxic | Non-Toxic | inactive | –
9 | COc1ccc(C(=O)NCCCCC/C=[N+](\[O-])Cc2ccccc2)cc1 | inactive | Non-Toxic | Non-Toxic | inactive | –
10 | COc1ccc(C(=O)NCCCCC/C=[N+](\[O-])C2CCCCC2)cc1 | inactive | Non-Toxic | Non-Toxic | inactive | –
11 | COc1cccc(C(=O)NCCCCC/C=[N+](\[O-])Cc2ccccc2)c1 | inactive | Non-Toxic | Non-Toxic | inactive | –
12 | COc1ccc(C(=O)NCCCCC/C=[N+](\[O-])C(C)(C)C)cc1 | inactive | Non-Toxic | Non-Toxic | – | –
13 | COc1cc(C(=O)NCCCCC/C=[N+](\[O-])C(C)(C)C)cc(OC)c1OC | inactive | 107 to 122% | Non-Toxic | – | inhibition [5]: Active; inhibition [6]: Active; Activity [7]: inactive; Activity [8]: inactive; Activity [9]: inactive; Activity [10]: inactive
14 | COc1ccc(C(=O)NCCCCC/C=[N+](\[O-])C(C)(C)C)cc1OC | inactive | 107 to 122% | Non-Toxic | – | inhibition [11]: Active; inhibition [12]: Active; Ki [13]: 5.2 µM; Activity [7]: 32.9%; Activity [8]: 20.7%; Activity [9]: 44.3%; Activity [10]: 50.3%; Activity [14]: Dose-dependent effect
15 | COc1ccc(C(=O)NCCCCC/C=[N+](\[O-])C2CCCCC2)cc1OC | inactive | Non-Toxic | Non-Toxic | inactive | –
16 | COc1cccc(C(=O)NCCCCC/C=[N+](\[O-])C(C)(C)C)c1 | inactive | Non-Toxic | Non-Toxic | – | –
17 | COc1cccc(C(=O)NCCCCC/C=[N+](\[O-])C2CCCCC2)c1 | inactive | Non-Toxic | Non-Toxic | inactive | –
18 | COc1cc(C(=O)NCCCCCCCCC/C=[N+](\[O-])C(C)(C)C)cc(OC)c1OC | inactive | Non-Toxic | Non-Toxic | – | –
19 | COc1cc(C(=O)NCCCCC/C=[N+](\[O-])Cc2ccccc2)cc(OC)c1OC | inactive | Non-Toxic | Non-Toxic | inactive | –
